High-throughput results as filed in PubChem BioAssay.
Sampled rows, rich in hits. Any-hit rate of the full collection: about 1.8%.
Tn7 DDE FP = inhibitors of Tn7 peptide binding to human fibrin DD(E); hit rate 0.13% among 370,000; P02675; inhibition, % at 8.3 µM; AID 720508; FP displacement of FITC-Tn7 peptide from fibrin DD(E); 0% = median of compound wells per plate;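 active = inhibition above the mean of compounds falling within the control limits plus 3 SD of them, cut at about 14% in these data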;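 note: 0% = plate median of compound wells and 100% = 10 µM Aha-Tn7 peptide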
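assay system = human clot-derived fibrin DD(E) complex | quantity = Fibrin-DD(E) at 2 µM final | timing = 10 min preincubation, 3 h with tracer, room temperature | signal = fluorescence polarization | measure = percent inhibition | benchmarks = high control wells with 10 µM unlabelled Aha-Tn7 peptide (full inhibition) | replicates = singlicate testing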
GRK2 aptamer HTS = inhibitors of human GRK2 displacing RNA aptamer; P25098; bead flow cytometry, FAM-aptamer displacement from GRK2; inhibition of aptamer binding, % at 10 µM; hit rate 0.59% among 330,000;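 active = inhibition of aptamer binding above 40%, roughly 3 SD of noise, on plates passing a quality check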;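 note: median bead fluorescence of bound FAM aptamer so fluorescent compounds give negative values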
Target sequence (P25098 whole entry, looked up): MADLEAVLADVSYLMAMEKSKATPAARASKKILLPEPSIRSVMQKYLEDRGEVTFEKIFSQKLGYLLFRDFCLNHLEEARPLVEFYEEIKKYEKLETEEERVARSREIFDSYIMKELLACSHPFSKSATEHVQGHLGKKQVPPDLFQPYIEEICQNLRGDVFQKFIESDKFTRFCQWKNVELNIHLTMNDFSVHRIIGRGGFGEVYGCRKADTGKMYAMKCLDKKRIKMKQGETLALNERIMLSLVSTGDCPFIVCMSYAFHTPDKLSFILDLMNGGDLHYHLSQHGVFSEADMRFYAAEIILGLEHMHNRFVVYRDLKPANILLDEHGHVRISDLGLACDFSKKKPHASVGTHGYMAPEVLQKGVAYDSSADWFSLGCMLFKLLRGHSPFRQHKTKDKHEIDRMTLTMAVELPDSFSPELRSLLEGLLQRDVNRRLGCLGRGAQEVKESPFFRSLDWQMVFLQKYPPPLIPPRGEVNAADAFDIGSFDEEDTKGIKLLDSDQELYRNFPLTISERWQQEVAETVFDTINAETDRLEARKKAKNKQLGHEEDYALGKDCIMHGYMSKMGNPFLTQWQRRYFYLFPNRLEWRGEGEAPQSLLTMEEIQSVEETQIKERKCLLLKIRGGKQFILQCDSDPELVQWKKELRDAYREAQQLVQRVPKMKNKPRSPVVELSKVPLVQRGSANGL
CAL PDZ FP-1 = blocks peptide binding to the human CAL PDZ domain; Q9HD26; purified CAL PDZ, TMR-peptide fluorescence polarization, 1 h; inhibition, % at 24.9 µM; hit rate 0.92% among 300,000; AID 602252;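 active = mean inhibition of at least 30% with at least half of replicates also reaching 30%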;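 note: 0% = DMSO neutral control and 100% = excess unlabeled competitor peptide PRC23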
DDE Tn6 FP inh = disrupts Tn6 cyclic peptide binding to fibrin D-Dimer-E complex. P02675. Fibrin DD(E) TRITC-Tn6 fluorescence polarization displacement. inhibition, % at 8.3 µM. hit rate 0.21% among 370,000;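 active = inhibition above a per-campaign cutoff: mean of compounds within control limits plus 3 SD, cut at about 15% in these data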;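 note: 0% = median of all compound wells on the plate and 100% = blocking peptide control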
CAL PDZ FP-2 = blocks peptide binding to human CAL PDZ domain | inhibition, % at 20 µM | purified CAL PDZ, TMR-peptide fluorescence polarization, 1 h | hit rate 0.02% among 330,000 | Q9HD26;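 active = highest replicate inhibition of at least 40%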;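 note: plate controls were DMSO neutral control wells for no effect and unlabeled competitor peptide control wells for full effect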
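Read-out basis: mP drop reported as inhibition | Assay system: Tagged CAL PDZ protein CerCALP, purified | Benchmarks: Unlabelled peptide for full inhibition, DMSO wells as neutral | Schedule: 1 h incubation at room temperature before polarization reading | Buffer or medium: Sodium phosphate/NaCl buffer pH 7.4 with TCEP, IgG, Thesit | Doses: Single point, 20 µM | Measured by: Fluorescence polarization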
ARNT-TACC3 inh = ARNT/TACC3 interaction disruption | inhibition, % at 9.99 µM | AlphaScreen His-ARNT PAS-B/GST-TACC3 binding, luminescence; TACC3 fragment carries E629A point mutation | Q9Y6A5 | hit rate 0.66% among 390,000;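 active = mean inhibition of replicates at least 50% and at least half of replicates each reaching 50%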;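 note: 0% = complete ARNT plus TACC3 wells and 100% = ARNT alone without TACC3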
* hit, by the source's call; x = no result given; ! = a repeat was not active.

SMILES	Tn7 DDE FP	GRK2 aptamer HTS	CAL PDZ FP-1	DDE Tn6 FP inh	CAL PDZ FP-2	ARNT-TACC3 inh
CN=c1scc(-c2ccccc2F)n1/N=C/c1ccc(O)c(O)c1O	-5	x	-2	-5	11	53*
C[C@H](CO)N1C[C@H](C)[C@H](CN(C)S(=O)(=O)c2ccc(Cl)cc2)Oc2ccc(NC(=O)Cc3ccccc3)cc2C1=O	x	x	x	x	x	0
CC=Cc1ccc2n(c1=O)C[C@@H]1[C@@H](CO)[C@H](C(=O)NCC3CC3)N(Cc3nccs3)[C@H]21 (mixture of isomers)	x	x	x	x	x	6
COc1cccc(-n2c(=O)c3cc(OC)c(OC)cc3n(CC(=O)Nc3cc(C)[nH]n3)c2=O)c1	2	0	2	-4	-3	20
Oc1ccccc1-c1cc(-c2ccc(F)cc2)n[nH]1	3	0	34*	-3	-1	-4
O=[N+]([O-])c1ccc(NCCNc2ccc([N+](=O)[O-])cc2)cc1	8	x	-2	6	3	2
CCN1C(=O)[C@H]2[C@@H](c3ccc(Cl)cc3)N3C(=O)CN(CC4CC4)C(=O)[C@@]3(C)[C@H]2C1=O	-6	3	0	-4	0	-2
CCc1nc2ccc(C(=O)N3CCN(c4ccc([N+](=O)[O-])cc4)CC3)cc2nc1CC	-5	0	-1	-4	-4	6
CCCC(=O)N1CCC[C@]2(CC[C@@H](CCC(=O)OCC)O2)C1	-5	x	x	-1	x	x
OCCCNC(=S)Nc1ccc(Oc2ccccc2)cc1	0	0	-4	0	-2	x
CCN(CC)S(=O)(=O)c1ccc(N2CCOCC2)c(NC(=O)C2CCCC2)c1	2	x	-3	-2	0	-21
CCOCCCNC(=O)CCCOc1ccccc1	0	0	70*	5	-1	-5
CN(C)CCCNC(=S)Nc1ccc(Oc2ccccc2)cc1	-2	0	61*	9	1	2
Cc1nc(N/N=C/c2ccccn2)sc1C	2	2	x	1	x	x
O=C(Nc1cccc(F)c1)N1CCN(C/C=C/c2ccccc2)CC1	7	0	39*	-6	-1	1
Cc1[nH]c(=O)[nH]c(=O)c1/C=N/NC(=O)[C@H](C)N	-3	1	-3	0	-2	47*
C=C(C)Cn1c(Sc2nc3ccccc3[nH]2)nc2c1c(=O)[nH]c(=O)n2C	6	1	35*	6	-1	-3
Cc1ccc(/C=C2/CNC/C(=C/c3ccc(C)cc3)C2=O)cc1	0	x	39*	2	0	-8
C[C@@H]1CN([C@H](C)CO)C(=O)c2cc(-c3ccc(C#N)cc3)cnc2O[C@H]1CN(C)CC1CCCCC1	x	x	x	x	x	-10
C[C@H](CO)N1C[C@H](C)[C@H](CN(C)C(=O)Nc2ccccc2)Oc2c(NC(=O)NC3CCCCC3)cccc2C1=O	x	x	x	x	x	17
C[C@H]1CN([C@@H](C)CO)C(=O)c2cc(-c3ccc(C#N)cc3)cnc2O[C@H]1CN(C)Cc1ccccn1	x	x	x	x	x	1
CCCCCC#CCC#CCC#CCC#CCCCC(=O)O	x	50*	x	x	x	-10
CCOP(=O)(/C(C#N)=C(/O)c1ccccc1)c1ccccc1 (stereo not given)	-2	0	123*	-9	0	-7
O=C(N/N=C/c1ccco1)c1cc(-c2ccc(Br)s2)[nH]n1	0	0	-4	-11	-3	-1
Cc1cc(C)nc(NC(=S)Nc2cccc(F)c2)c1	-5	0	65*	-12	0	-4
SMILES	Tn7 DDE FP	GRK2 aptamer HTS	CAL PDZ FP-1	DDE Tn6 FP inh	CAL PDZ FP-2	ARNT-TACC3 inh
CCCNC(=O)Nc1ccc2c(c1)C(=O)N(C)C[C@H](OC)[C@H](C)CN(C(=O)c1ccccc1F)[C@H](C)CO2	x	x	x	x	x	-5
Cn1c2c(c(=O)n3ncnc13)CCCC2	-2	1	48*	-4	0	-5
O=C(Nc1cc(Cl)ccc1N1CCOCC1)c1cccnc1Cl	-4	0	64*	-4	-1	2
C[C@H](NC(=O)[C@@H]1[C@@H](CO)[C@@H]2Cn3c(ccc(C4=CCCC4)c3=O)[C@@H]2N1C)c1ccccc1	x	x	x	x	x	-1
CCC1Sc2ccc(S(=O)(=O)CCC(=O)NCc3ccc(C)o3)cc2NC1=O (stereo not given)	-2	20	-1	-1	-2	0
O=C(C1=NN[C@@H]2C(=O)N(c3ccccc3C(F)(F)F)C(=O)[C@H]12)c1cnccn1	6	1	123*	-5	-1	-2
Cc1nc2ccc(C(=O)N/N=C/c3cc([N+](=O)[O-])ccc3O)cc2[nH]1	-2	0	-3	5	-4	14
CCC(=O)Nc1ccc2c(c1)OC[C@H](C)N(C(=O)C1CCC1)C[C@H](C)[C@H](OC)CN(C)C2=O	x	x	x	x	x	2
CCC(C)SCC(=O)Nc1ccc(S(=O)(=O)N2CCOCC2)cc1OC (stereo not given)	-3	0	-1	-3	1	0
CC(=NNC(=S)Nc1ccccc1Cl)c1ccccn1	7	x	-1	1	-2	87*
O=C(Nc1ccc(Cl)c([N+](=O)[O-])c1)c1ccc2c(c1)OCCO2	2	1	30*	-5	17	-2
N#CCCN(C(=O)COC(=O)COc1ccccc1Cc1ccccc1)c1ccccc1	4	2	44*	2	0	-3
O=C(O)c1ccc(N/N=C/C=C/c2ccc([N+](=O)[O-])o2)cc1	-4	91*	-5	0	0	x
C[C@@H]1CCCCO[C@@H](CN(C)CC2CCCCC2)[C@H](C)CN([C@@H](C)CO)C(=O)c2cc(NC(=O)Nc3ccc(F)cc3)ccc2O1	x	x	x	x	x	12
COC(=O)CCC(=O)OC1(C)C(=O)C=C2C=C(C3CC3)N(CCc3ccccn3)C=C2C1=O (stereo not given)	4	2	1	9	0	11*
Cn1nc([N+](=O)[O-])nc1Sc1cccc2cccnc12	1	4	-1	-2	-2	63*
Cc1ccc(/C=C2/Sc3ccccc3N(CC(=O)NCC3CCCO3)C2=O)cc1 (stereo not given)	x	0	184*	x	-1	3
COc1ccc(C(=O)OCCCN(C)C2CN(Cc3cn(Cc4ccccc4Cl)nn3)S(=O)(=O)C2)cc1OC (stereo not given)	2	x	x	-8	x	x
CCn1c(=O)cc(SCC(=O)NCCCN2CCC(C)CC2)c2ccccc21	0	0	31*	0	0	2
CCc1nc2ccc(C(=O)N(C)Cc3ccco3)cn2c1N(CC)Cc1cccc(Br)c1	5	x	x	-17	x	x
O=c1cc(O)c2ccc(O)cc2o1	6	2	-2	2	1	-4
